Test results taken from ChEMBL document CHEMBL1131198, “From micromolar to nanomolar affinity: a systematic approach to identify the binding site of CGRP at the human calcitonin gene-related peptide 1 receptor” (J Med Chem, 1998).
Numbered stars: 1 amine (or outer) side, 2 acyl side, 3 side chain; on linkers, the order of the positions; unused ones are H or OH. Square brackets hold non-standard residues; d marks the D form. Peptide text beside a SMILES is read from it. X1 = O=C(C1(c2ccccc2)CC1CN[*:1])[*:2]; X2 = O=C(C1CC1CN[*:1])[*:2]; Aib = CC(C)(N)C(=O)O

Each molecule was assayed against Calcitonin gene-related peptide type 1 receptor (Homo sapiens, UniProt O60894+Q16602) (assay: CGRP1 receptor affinity on human neuroblastoma cells SK-N-MC, which selectively express the human CGRP1 receptor.).
Procedure, shortened: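 SK-N-MC membranes (cells grown in DMEM, detached with PBS/0.02% EDTA, homogenized, pellet in Tris buffer pH 7.40 with 1% BSA, 0.1% bacitracin, stored -80 °C) diluted 1:10 in assay buffer (50 mM Tris, 150 mM NaCl, 5 mM MgCl2, 1 mM EDTA, pH 7.40).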

Chain of Calcitonin gene-related peptide type 1 receptor (Q16602 whole entry, one chain of several): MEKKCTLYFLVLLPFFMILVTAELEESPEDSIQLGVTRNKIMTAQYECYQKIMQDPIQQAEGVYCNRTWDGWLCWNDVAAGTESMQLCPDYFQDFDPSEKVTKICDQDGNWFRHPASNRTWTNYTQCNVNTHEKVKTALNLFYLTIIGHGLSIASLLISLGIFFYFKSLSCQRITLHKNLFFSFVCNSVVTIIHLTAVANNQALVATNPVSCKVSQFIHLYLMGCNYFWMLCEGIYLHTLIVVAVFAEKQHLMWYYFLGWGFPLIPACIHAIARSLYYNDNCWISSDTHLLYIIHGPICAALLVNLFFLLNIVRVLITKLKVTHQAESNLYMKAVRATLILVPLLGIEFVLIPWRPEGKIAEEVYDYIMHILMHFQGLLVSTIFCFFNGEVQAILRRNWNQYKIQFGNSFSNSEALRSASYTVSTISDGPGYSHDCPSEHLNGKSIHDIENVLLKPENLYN

| Structure (SMILES) | IC50 [µM] |
| --- | --- |
| CC(C)[C@H](NC(=O)[C@H](CC(=O)O)NC(=O)[C@@H](NC(=O)[C@@H]1CCCN1C(=O)[C@@H](NC(=O)[C@@H](N)Cc1ccccc1)C(C)C)[C@@H](C)O)C(=O)NCC(=O)N1CCCC[C@H]1C(=O)N[C@@H](Cc1ccccc1)C(=O)N[C@@H](C)C(=O)N[C@@H](Cc1ccccc1)C(=O)O | 0.91 |
| CC(C)[C@H](NC(=O)[C@@H](CC(N)=O)NC(=O)[C@@H](NC(=O)[C@@H]1CCCN1C(=O)[C@@H](NC(=O)[C@@H](N)Cc1ccc(O)cc1)C(C)C)[C@@H](C)O)C(=O)NCC(=O)N[C@@H](CO)C(=O)N[C@@H](CCC(=O)O)C(=O)N[C@@H](C)C(=O)N[C@@H](Cc1ccccc1)C(=O)O | > 100 |
| CC(C)[C@H](NC(=O)[C@H](CC(N)=O)NC(=O)[C@@H](NC(=O)[C@@H]1CCCN1C(=O)[C@@H](NC(=O)[C@@H](N)Cc1ccc(O)cc1)C(C)C)[C@@H](C)O)C(=O)NCC(=O)N[C@@H](CO)C(=O)N[C@@H](CCC(=O)O)C(=O)N[C@H](C)C(=O)N[C@@H](Cc1ccccc1)C(=O)O | > 100 |
| CC(C)[C@H](NC(=O)[C@H](CC(N)=O)NC(=O)[C@@H](NC(=O)[C@@H]1CCCN1C(=O)[C@@H](NC(=O)[C@@H](N)Cc1ccc(O)cc1)C(C)C)[C@@H](C)O)C(=O)NCC(=O)N[C@H](CO)C(=O)N[C@@H](CCC(=O)O)C(=O)N[C@@H](C)C(=O)N[C@@H](Cc1ccccc1)C(=O)O | > 100 |
| CC(C)[C@H](NC(=O)[C@H](CC(N)=O)NC(=O)[C@@H](NC(=O)[C@@H]1CCCN1C(=O)[C@@H](NC(=O)[C@H](N)Cc1ccc(O)cc1)C(C)C)[C@@H](C)O)C(=O)NCC(=O)N[C@@H](CO)C(=O)N[C@@H](CCC(=O)O)C(=O)N[C@@H](C)C(=O)N[C@@H](Cc1ccccc1)C(=O)O | 80 |
| CC(C)[C@H](NC(=O)[C@H](CC(N)=O)NC(=O)[C@@H](NC(=O)[C@@H]1CCCN1C(=O)[C@@H](NC(=O)[C@@H](N)Cc1ccc(O)cc1)C(C)C)[C@@H](C)O)C(=O)NCC(=O)N[C@@H](CO)C(=O)N[C@@H](CCC(=O)O)C(=O)N[C@@H](C)C(=O)N[C@@H](Cc1ccccc1)C(=O)O | 3 |
| CC(C)[C@H](NC(=O)[C@H](CC(=O)O)NC(=O)[C@@H](NC(=O)[C@@H]1CCCN1C(=O)[C@@H](NC(=O)[C@@H](N)Cc1ccccc1)C(C)C)[C@@H](C)O)C(=O)NCC(=O)NCC1CC1(C(=O)N[C@@H](Cc1ccccc1)C(=O)N[C@@H](C)C(=O)N[C@@H](Cc1ccccc1)C(=O)O)c1ccccc1 (stereo partly specified) (H-FVPTDVG[X1]FAF-OH) | > 3 |
| CC(C)[C@H](NC(=O)[C@H](CC(=O)O)NC(=O)[C@@H](NC(=O)[C@@H]1CCCN1C(=O)[C@@H](NC(=O)[C@@H](N)Cc1ccccc1)C(C)C)[C@@H](C)O)C(=O)NCC(=O)NCC1CC1C(=O)N[C@@H](Cc1ccccc1)C(=O)N[C@@H](C)C(=O)N[C@@H](Cc1ccccc1)C(=O)O (stereo partly specified) (H-FVPTDVG[X2]FAF-OH) | > 3 |

Molecules with a lower IC50, results first:

| IC50 [µM] | Structure (SMILES) |
| --- | --- |
| 0.62 | CC(C)[C@H](NC(=O)[C@H](CC(=O)O)NC(=O)[C@@H](NC(=O)[C@@H]1CCCN1C(=O)[C@@H](NC(=O)[C@@H](N)Cc1ccccc1)C(C)C)[C@@H](C)O)C(=O)NCC(=O)N1C[C@H](O)C[C@H]1C(=O)N[C@@H](Cc1ccccc1)C(=O)N[C@@H](C)C(=O)N[C@@H](Cc1ccccc1)C(=O)O |
| 0.17 | CC(C)[C@H](NC(=O)[C@H](CC(=O)O)NC(=O)[C@@H](NC(=O)[C@@H]1CCCN1C(=O)[C@@H](NC(=O)[C@@H](N)Cc1ccccc1)C(C)C)[C@@H](C)O)C(=O)NCC(=O)NC(C)(C)C(=O)N[C@@H](Cc1ccccc1)C(=O)N[C@@H](C)C(=O)N[C@@H](Cc1ccccc1)C(=O)O (H-FVPTDVG[Aib]FAF-OH) |
| 0.029 | CC(C)[C@H](NC(=O)[C@H](CC(=O)O)NC(=O)[C@@H](NC(=O)[C@@H]1CCCN1C(=O)[C@@H](NC(=O)[C@@H](N)Cc1ccccc1)C(C)C)[C@@H](C)O)C(=O)NCC(=O)N1CCC[C@H]1C(=O)N[C@@H](Cc1ccccc1)C(=O)N[C@@H](C)C(=O)N[C@@H](Cc1ccccc1)C(=O)O |
